Experimental data reported in ChEMBL document CHEMBL3864143, “Design, synthesis and biological evaluation of novel non-covalent piperidine-containing peptidyl proteasome inhibitors” (Bioorg Med Chem, 2016).
The source made the active and inactive calls. The rule behind the calls is not given here.

Experiments:
[1] = biological target: T1, Proteasome Macropain subunit MB1 (Homo sapiens, UniProt P28074); assay: Inhibition of chymotrypsin-like activity of human 20S proteasome preincubated for 15 mins followed by addition of Suc-Leu-Leu-Val-Tyr-AMC as substrate by fluorescence analysis
T1 sequence (P28074 whole entry): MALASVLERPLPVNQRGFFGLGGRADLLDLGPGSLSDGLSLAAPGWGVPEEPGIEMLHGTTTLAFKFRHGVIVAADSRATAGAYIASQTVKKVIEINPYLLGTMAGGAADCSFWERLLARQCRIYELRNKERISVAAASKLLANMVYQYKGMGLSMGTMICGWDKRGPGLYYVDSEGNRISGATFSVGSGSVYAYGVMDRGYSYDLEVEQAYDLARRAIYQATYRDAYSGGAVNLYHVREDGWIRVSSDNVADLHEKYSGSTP
Summary of the method: (§1)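 Purified human proteasome (25 µg/mL working stock) in 100 mM Tris-HCl pH 8.0 preincubated 15 min with compound. Suc-LLVY-AMC added (50 µM as listed), AMC release followed by fluorescence increase at ex 355/em 460 nm. IC50 by sigmoidal variable-slope fit, mean of three independent determinations.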

[2] = Antiproliferative activity against human RPMI8226 cells measured after 72 hrs by MTS assay; format: functional, cell-based; details: RPMI-8226, 72 h
Summary of the method: (§2)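 MM-1S seeded at 2×10^4/well and RPMI 8226 at 0.5×10^4/well, exposed to compounds for 72 h. MTS then added at 0.5 mg/mL final for 2–4 h, absorbance read at 490 nm with 690 nm background subtraction. Growth inhibition = (A_control − A_sample)/A_control; IC50 from nonlinear sigmoidal variable-slope dose-response fit.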

[3] = Antiproliferative activity against human MM1S cells measured after 72 hrs by MTS assay; format: functional, cell-based; details: MM1.S; summary of the method: as §2
[4] = biological target: T2, Proteasome subunit beta type-5 (Mus musculus) (UniProt O55234); assay: Inhibition of chymotrypsin-like activity of 20S proteasome in mouse blood at 0.5 to 12.5 uM preincubated for 40 mins followed by addition of Suc-Leu-Leu-Val-Tyr-AMC as substrate relative to control; format: tissue-based
T2 sequence (whole entry): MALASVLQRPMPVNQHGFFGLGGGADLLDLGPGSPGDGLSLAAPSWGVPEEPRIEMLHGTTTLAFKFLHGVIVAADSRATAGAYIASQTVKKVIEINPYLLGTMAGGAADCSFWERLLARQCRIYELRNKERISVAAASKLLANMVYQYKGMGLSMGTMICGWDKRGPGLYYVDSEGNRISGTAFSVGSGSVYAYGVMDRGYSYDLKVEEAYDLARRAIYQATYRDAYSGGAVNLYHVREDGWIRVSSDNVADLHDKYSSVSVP
Summary of the method: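 Whole blood from normal mice incubated 40 min with compound (compound:serum 1:50 by volume), centrifuged, cells lysed in 5 mM EDTA pH 8.0 at 4°C for 60 min. Lysate protein (Bradford, 100 µg) assayed in 20 mM HEPES pH 8.0, 0.5 mM EDTA, 0.05% SDS, 1% DMSO with 50 µM Suc-LLVY-AMC; fluorescence at ex 355/em 460 nm.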

[5] = biological target: T1, Proteasome Macropain subunit MB1; assay: Inhibition of chymotrypsin-like activity of 20S proteasome (unknown origin) using succinyl-leu-leu-val-tyr-7-amino-4-methyl coumarin as substrate after 15 mins by fluorescent spectroscopic method; summary of the method: as §1
[6] = Half life in mouse plasma at 2 uM by LC-MS/MS analysis; format: ADME, cell-free
Summary of the method: (§3)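 Sodium-heparin mouse plasma or blood, pre-warmed to 37°C, spiked to 2 µM final from a 0.02 mM dosing solution in 0.05 M sodium phosphate with 0.5% BSA; duplicates held at 37°C. Time points quenched with acetonitrile, supernatant diluted 1:1 in water for LC-MS/MS. Percent remaining from analyte/internal-standard peak-area ratio versus time 0; T1/2 from single-phase exponential decay fit.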

[7] = Half life in mouse blood at 2 uM by LC-MS/MS analysis; format: ADME, tissue-based; summary of the method: as §3

SMILES | IC50 [1] | inhibition [4] | IC50 [5] | half-life at 2 µM [6] | half-life at 2 µM [7] | IC50 [2] | IC50 [3]
O=C(Nc1ccc(F)cc1)C1CCN(C(=O)N[C@@H](CCc2ccccc2)C(=O)N[C@@H](CCc2ccccc2)C(=O)NCc2ccccc2Cl)CC1 | 0.0169 µM |  |  |  |  | 0.0943 µM | 0.107 µM
COc1ccc(NC(=O)C2CCN(C(=O)N[C@@H](CCc3ccccc3)C(=O)N[C@@H](CCc3ccccc3)C(=O)NCc3ccccc3Cl)CC2)cc1 | 0.0157 µM |  |  |  |  | 0.0846 µM | 0.0929 µM
O=C(Nc1ccccc1)C1CCN(C(=O)N[C@@H](CCc2ccccc2)C(=O)N[C@@H](CCc2ccccc2)C(=O)NCc2ccccc2Cl)CC1 | 0.003 µM | > 60% |  |  |  | 0.0185 µM | 0.0202 µM
C[C@H](NC(=O)N1CCC(NC(=O)c2cnccn2)CC1)C(=O)N[C@@H](CCc1ccccc1)C(=O)NCc1ccccc1Cl | 0.67 µM |  |  |  |  |  | 
CC(C)C[C@H](NC(=O)N1CCC(NC(=O)c2cnccn2)CC1)C(=O)N[C@@H](CCc1ccccc1)C(=O)NCc1ccccc1Cl | 0.0457 µM |  |  |  |  |  | 
O=C(NC1CCN(C(=O)N[C@@H](Cc2ccccc2)C(=O)N[C@@H](CCc2ccccc2)C(=O)NCc2ccccc2Cl)CC1)c1cnccn1 | 0.344 µM |  |  |  |  |  | 
CC(C)C[C@H](NC(=O)[C@H](CCc1ccccc1)NC(=O)CN1CCOCC1)C(=O)N[C@@H](Cc1ccccc1)C(=O)N[C@@H](CC(C)C)C(=O)[C@@]1(C)CO1 [CARFILZOMIB] |  | Active |  |  |  | 0.0132 µM | 0.0015 µM
C[C@H](NC(=O)N1CCC(C(=O)Nc2cnccn2)CC1)C(=O)N[C@@H](CCc1ccccc1)C(=O)NCc1ccccc1Cl | 0.601 µM |  |  |  |  |  | 
CC(C)C[C@H](NC(=O)N1CCC(C(=O)Nc2cnccn2)CC1)C(=O)N[C@@H](CCc1ccccc1)C(=O)NCc1ccccc1Cl | 0.0166 µM |  |  |  |  | 0.371 µM | 0.261 µM
COc1ccc2c(c1)C(CC(=O)N[C@@H](CC(C)C)C(=O)N[C@H](CC(C)C)C(=O)NCc1c(F)cccc1F)CC2=O (stereo not given in full) |  |  | 0.14 µM |  |  |  | 

Second part, led by results:

IC50 [1] | inhibition [4] | IC50 [5] | half-life at 2 µM [6] | half-life at 2 µM [7] | SMILES | IC50 [2] | IC50 [3]
0.0147 µM |  |  |  |  | O=C(Nc1cnccn1)C1CCN(C(=O)N[C@@H](CCc2ccccc2)C(=O)N[C@@H](CCc2ccccc2)C(=O)NCc2ccccc2Cl)CC1 | 0.196 µM | 0.135 µM
0.0043 µM | > 60% |  |  |  | O=C(Nc1nccs1)C1CCN(C(=O)N[C@@H](CCc2ccccc2)C(=O)N[C@@H](CCc2ccccc2)C(=O)NCc2ccccc2Cl)CC1 | 0.0295 µM | 0.0325 µM
0.153 µM |  |  |  |  | O=C(Nc1cnccn1)C1CCN(C(=O)N[C@@H](Cc2ccccc2)C(=O)N[C@@H](CCc2ccccc2)C(=O)NCc2ccccc2Cl)CC1 |  | 
0.0237 µM |  |  |  |  | O=C(NC1CCN(C(=O)N[C@@H](CCc2ccccc2)C(=O)N[C@@H](CCc2ccccc2)C(=O)NCc2ccccc2Cl)CC1)c1cnccn1 |  | 
0.0014 µM | > 60% |  | 7.25 h | 2.98 h | O=C(Nc1cccnc1)C1CCN(C(=O)N[C@@H](CCc2ccccc2)C(=O)N[C@@H](CCc2ccccc2)C(=O)NCc2ccccc2Cl)CC1 | 0.0139 µM | 0.0095 µM
0.0024 µM | > 60% |  |  |  | O=C(Nc1ccccn1)C1CCN(C(=O)N[C@@H](CCc2ccccc2)C(=O)N[C@@H](CCc2ccccc2)C(=O)NCc2ccccc2Cl)CC1 | 0.0247 µM | 0.0222 µM
